Holding throughout (type): cell-based
In data set [1] the target is T1, Nuclear receptor subfamily 1 group I member 3 (Mus musculus, UniProt O35627, H213A). Put plainly: Enhancement of nuclear co-repressor receptor binding to mouse CAR H213A mutant […] at 10 uM by yeast two-hybrid assay. In outline:
(§1)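 Yeast two-hybrid: yeast expressing wild-type or mutant mouse CAR LBD plus SRC-1 or NCoR, selected on SD medium lacking Leu and Trp. Pooled colonies treated with DMSO or test chemical for 3.5 h. β-Galactosidase normalized to cell density. SRC-1 reference: wild-type + DMSO = 100. NCoR reference: 10 µM androstenol = 100. Mean ± SD, two independent determinations, each in triplicate.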

For data set [2], the target named is T2, Nuclear receptor subfamily 1 group I member 3 (Mus musculus, UniProt O35627, L212A). The data set is described as follows: Decrease in mouse CAR L212A mutant activation expressed in HEK293 cells at 10 uM by mammalian one-hybrid assay. The conditions noted are these: read-out: Activity. The procedure, abridged:
(§2)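 GAL4 DBD fused to mouse CAR LBD (residues 118-358), wild type or point mutant, cotransfected with UASx4-tk-luc reporter and pCMVβ into HEK293 cells. Cells cultured with DMSO (0.1% v/v) or compound (final 1, 2 or 10 µM). Lysed 24 h post-transfection. Luciferase normalized to β-galactosidase, expressed relative to empty GAL4 vector (=1.0). Mean ± SD, three independent experiments.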

For data set [3], the target named is T3, Nuclear receptor subfamily 1 group I member 3 (Mus musculus, UniProt O35627, S251L). Put plainly: Decrease in mouse CAR S251L mutant activation expressed in HEK293 cells at 2 uM by mammalian one-hybrid assay. The conditions noted are these: read-out: Activity. The procedure, abridged:
(§3)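 GAL4-DBD fused to mouse CAR LBD (residues 118-358), wild-type or point mutant, cotransfected with UASx4-tk-luc reporter and pCMVβ into HEK293 cells. Cells were exposed to final 1 µM, 2 µM or 10 µM test chemical, or 0.1% v/v DMSO, for 24 h after transfection. Luciferase was normalized to β-galactosidase and set against empty GAL4 vector (=1.0). Mean ± standard deviation, three independent experiments.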

Data set [4] addresses T2, Nuclear receptor subfamily 1 group I member 3. Put plainly: Activation of mouse CAR L212A mutant expressed in HEK293 cells at 2 uM by mammalian one-hybrid assay. The following applies: hek293, 2 µM. In outline: as §3
Data set [5] has as its target T4, Nuclear receptor subfamily 1 group I member 3 (Mus musculus, UniProt O35627, L353A). The data set is described as follows: Decrease in nuclear co-repressor receptor binding to mouse CAR L353A mutant […] at 2 uM by yeast two-hybrid assay. The conditions noted are these: read-out: Activity. The procedure, abridged: as §1
Data set [6] addresses T5, Nuclear receptor subfamily 1 group I member 3 (Mus musculus, UniProt O35627, F171L). The data set is described as follows: Enhancement of nuclear co-repressor receptor binding to mouse CAR F171L mutant […] at 2 uM by yeast two-hybrid assay. In outline: as §1
Data set [7] addresses T6, Nuclear receptor subfamily 1 group I member 3 (Mus musculus, UniProt O35627, T350A). The data set is described as follows: Decrease in steroid receptor coactivator 1 binding to mouse CAR T350A mutant […] at 2 uM by yeast two-hybrid assay. The conditions noted are these: read-out: Activity. The procedure, abridged:
as §1

For data set [8], the target named is T6, Nuclear receptor subfamily 1 group I member 3. The data set is described as follows: Decrease in mouse CAR T350A mutant activation expressed in HEK293 cells at 2 uM by mammalian one-hybrid assay. The following applies: read-out: Activity. In outline: as §3
In data set [9] the target is T7, Nuclear receptor subfamily 1 group I member 3 (Mus musculus, UniProt O35627, N175A). The data set is described as follows: Decrease in mouse CAR N175A mutant activation expressed in HEK293 cells at 2 uM by mammalian one-hybrid assay. The conditions noted are these: read-out: Activity. The procedure, abridged: as §3
Data set [10] has as its target T8, Nuclear receptor subfamily 1 group I member 3 (Mus musculus, UniProt O35627, F171A). Put plainly: Effect on nuclear co-repressor receptor binding to mouse CAR F171A mutant […] at 2 uM by yeast two-hybrid assay. The following applies: read-out: Activity. The procedure, abridged: as §1
Data set [11] concerns the target T5, Nuclear receptor subfamily 1 group I member 3. Put plainly: Effect on steroid receptor co-activator 1 binding to mouse CAR F171L mutant […] at 2 uM by yeast two-hybrid assay. The following applies: read-out: Activity. In outline:
as §1

Data set [12] deals with T3, Nuclear receptor subfamily 1 group I member 3. The data set is described as follows: Decrease in nuclear co-repressor receptor binding to mouse CAR S251L mutant […] at 2 uM by yeast two-hybrid assay. More on the design: scale not given: the % may be the effect or the level left. In outline: as §1
Data set [13] deals with T9, Nuclear receptor subfamily 1 group I member 3 (Mus musculus, UniProt O35627, T350M). Put plainly: Effect on steroid receptor coactivator 1 binding to mouse CAR T350M mutant […] at 2 uM by yeast two-hybrid assay. The following applies: read-out: Activity. In outline:
as §1

Data set [14] has as its target T9, Nuclear receptor subfamily 1 group I member 3. Put plainly: Decrease in nuclear co-repressor receptor binding to mouse CAR T350M mutant […] at 2 uM by yeast two-hybrid assay. The conditions noted are these: read-out: Activity. The procedure, abridged: as §1
The target of data set [15] is T10, Nuclear receptor subfamily 1 group I member 3 (Mus musculus, UniProt O35627, I252L). The data set is described as follows: Effect on steroid receptor coactivator 1 binding to mouse CAR I252L mutant […] at 2 uM by yeast two-hybrid assay. The conditions noted are these: read-out: Activity. The procedure, abridged: as §1
Data set [16] addresses T11, Nuclear receptor subfamily 1 group I member 3 (Mus musculus, UniProt O35627, Y336A). Put plainly: Decrease in nuclear co-repressor receptor binding to mouse CAR Y336A mutant […] at 2 uM by yeast two-hybrid assay. The following applies: read-out: Activity. In outline:
as §1

The target in data set [17] is T6, Nuclear receptor subfamily 1 group I member 3. Put plainly: Effect on nuclear co-repressor receptor binding to mouse CAR T350A mutant […] at 1 uM by yeast two-hybrid assay. The following applies: read-out: Activity. In outline: (§4)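 Yeast expressing wild-type or mutant mouse CAR LBD plus NCoR, selected on SD plates lacking leucine and tryptophan. Pooled colonies treated with DMSO or compound for 3.5 h. β-Galactosidase activity normalized to cell density. Reference is 10 µM androstenol (=100). Mean ± SD of two independent determinations, each in triplicate.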

For data set [18], the target named is T9, Nuclear receptor subfamily 1 group I member 3. Put plainly: Decrease in mouse CAR T350M mutant activation expressed in HEK293 cells at 1 uM by mammalian one-hybrid assay. The conditions noted are these: read-out: Activity. In outline:
as §2

Data set [19] deals with T10, Nuclear receptor subfamily 1 group I member 3. The data set is described as follows: Activation of mouse CAR I252L mutant expressed in HEK293 cells at 1 uM by mammalian one-hybrid assay. The following applies: hek293, 1 µM. In outline:
as §2

In data set [20] the target is T4, Nuclear receptor subfamily 1 group I member 3. Put plainly: Decrease in mouse CAR L353A mutant activation expressed in HEK293 cells at 1 uM by mammalian one-hybrid assay. The following applies: read-out: Activity. The procedure, abridged: as §2
The target in data set [21] is T11, Nuclear receptor subfamily 1 group I member 3. The data set is described as follows: Effect on nuclear co-repressor receptor binding to mouse CAR Y336A mutant […] at 1 uM by yeast two-hybrid assay. The conditions noted are these: read-out: Activity. The procedure, abridged: as §4
Data set [22] addresses T1, Nuclear receptor subfamily 1 group I member 3. The data set is described as follows: Effect on nuclear co-repressor receptor binding to mouse CAR H213A mutant […] at 1 uM by yeast two-hybrid assay. The following applies: read-out: Activity. The procedure, abridged: as §4
Data set [23] concerns the target T2, Nuclear receptor subfamily 1 group I member 3. Put plainly: Activation of mouse CAR L212A mutant expressed in HEK293 cells at 1 uM by mammalian one-hybrid assay. The conditions noted are these: hek293, 1 µM. In outline: as §2
Data set [24] addresses T8, Nuclear receptor subfamily 1 group I member 3. The data set is described as follows: Effect on steroid receptor co-activator 1 binding to mouse CAR F171A mutant […] at 1 uM by yeast two-hybrid assay. The following applies: read-out: Activity. In outline:
(§5)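 Yeast expressing wild-type or mutant mouse CAR LBD plus SRC-1, selected on SD plates lacking leucine and tryptophan. Pooled colonies treated with DMSO or compound for 3.5 h. β-Galactosidase activity normalized to cell density. Reference is wild-type CAR + SRC-1 with DMSO (=100). Mean ± SD of two independent determinations, each in triplicate.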

Data set [25] addresses T7, Nuclear receptor subfamily 1 group I member 3. Put plainly: Decrease in steroid receptor co-activator 1 binding to mouse CAR N175A mutant […] at 1 uM by yeast two-hybrid assay. The following applies: read-out: Activity. The procedure, abridged:
as §5

T6 sequence (O35627 whole entry T350A): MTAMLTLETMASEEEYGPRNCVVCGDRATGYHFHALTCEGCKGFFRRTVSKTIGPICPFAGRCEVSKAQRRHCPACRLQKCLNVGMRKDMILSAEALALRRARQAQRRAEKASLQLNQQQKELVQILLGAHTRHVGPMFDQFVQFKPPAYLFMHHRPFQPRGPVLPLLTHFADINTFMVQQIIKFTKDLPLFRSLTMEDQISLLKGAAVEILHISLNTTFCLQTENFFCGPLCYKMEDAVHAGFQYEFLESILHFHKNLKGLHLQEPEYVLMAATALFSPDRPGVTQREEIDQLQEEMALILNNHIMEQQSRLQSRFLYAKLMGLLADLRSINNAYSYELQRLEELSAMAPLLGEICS
T2 sequence (O35627 whole entry L212A, the tested form may be a part): as the sequence (O35627 whole entry T350A) above, with L212A, A350T counted along it
T9 sequence (O35627 whole entry T350M): as the sequence (O35627 whole entry T350A) above, with A350M counted along it
T3 sequence (O35627 whole entry S251L, the tested form may be a part): as the sequence (O35627 whole entry T350A) above, with S251L, A350T counted along it
T1 sequence (O35627 whole entry H213A, the tested form may be a part): as the sequence (O35627 whole entry T350A) above, with H213A, A350T counted along it
T8 sequence (O35627 whole entry F171A): as the sequence (O35627 whole entry T350A) above, with F171A, A350T counted along it
T4 sequence (O35627 whole entry L353A): as the sequence (O35627 whole entry T350A) above, with A350T, L353A counted along it
T11 sequence (O35627 whole entry Y336A): as the sequence (O35627 whole entry T350A) above, with Y336A, A350T counted along it
T5 sequence (O35627 whole entry F171L): as the sequence (O35627 whole entry T350A) above, with F171L, A350T counted along it
T10 sequence (O35627 whole entry I252L): as the sequence (O35627 whole entry T350A) above, with I252L, A350T counted along it
T7 sequence (O35627 whole entry N175A): as the sequence (O35627 whole entry T350A) above, with N175A, A350T counted along it

`COc1ccc(C(=O)CCCc2ccccc2)cc1`: the Activity result in data set [1] is “>= 50%”.

Consider `C[C@]12CC[C@@H](O)C[C@@H]1CC[C@@H]1[C@@H]2CC[C@]2(C)C=CC[C@@H]12` [ANDROSTENOL], for which the inhibition at 10 µM in data set [2] came out at 50%.

For `Clc1ccccc1C(c1ccccc1)(c1ccccc1)n1ccnc1` [CLOTRIMAZOLE], the inhibition at 2 µM in [3] was under 50%; in [5], at least 50%; in [7], at least 50%; in data set [8] it was under 50%; in [9], 50%; in data set [14], at least 50%. For the same molecule, the inhibition at 2 µM in data set [16] was at least 50%. The Activity is on record as under 50% in [4], over 150% in data set [6] and “>= 50%” in data set [12]. For the same molecule, the activity at 2 µM is under 50% in data set [10], at least 50% in [11], under 50% in data set [13] and under 50% in [15].

Turning to `Clc1cnc(Oc2ccc(Oc3ncc(Cl)cc3Cl)cc2)c(Cl)c1`, the activity at 1 µM in [17], in data set [21], in data set [22] and in [24] was under 50% in each case. Besides, the values for the inhibition at 1 µM in data set [18], in data set [20] and in data set [25] were 50%, 50% and at least 50%, respectively. The Activity in data set [19] and in data set [23] was under 50% each time.

These data come from ChEMBL document CHEMBL1152300, “Ligand specificity of constitutive androstane receptor as probed by induced-fit docking and mutagenesis” (J Med Chem, 2008).
